We go through 8 molecules from ChEMBL document CHEMBL1124370 (1989).

Activity calls are given as the source filed them. The calls are words filed in the database; no cut-off is given here.

Test [1] has as its target Aldo-keto reductase family 1 member B1 (Bos taurus) (UniProt P16116). The test can be described thus: […] inhibition of aldose reductase in partially purified bovine lens preparation at 10e-7 M concentration. The procedure, abridged: (§1)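 Enzyme partially purified from bovine lens by a published method, with the final chromatographic step omitted. Test compound was added at 1×10^-6 or 1×10^-7 M. Assays were run in duplicate, and the read-out was % inhibition of enzymatic activity.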

For test [2], the system named is Rattus norvegicus. In words: […] inhibition of sorbitol accumulation in rat sciatic nerves at 10e-6 M concentration; NS=not significant. Format: functional. The settings on record: Sciatic nerve. The procedure, abridged:
(§2)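 Sciatic nerves were taken from male Sprague-Dawley rats (200–250 g) after CO2 euthanasia. Nerves were incubated 3 h at 37 °C under 95% air/5% CO2 in Hank's salts buffer, pH 7.4, with 50 mM glucose and (0–5)×10^-5 M compound, in triplicate. Nerve sorbitol was measured spectrofluorometrically in duplicate, and the read-out was % inhibition of sorbitol accumulation.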

Test [3] relates to Rattus norvegicus. The test can be described thus: In vivo inhibition of galactitol accumulation in the diaphragm of rat at a dose of 67 mg/kg/day; NS =not significant. The test is classed as functional, organism-based.
The target in test [4] is Aldo-keto reductase family 1 member B1 (Bos taurus) (UniProt P16116). In words: Inhibition of aldose reductase in partially purified bovine lens preparation at 10e-6 M. The procedure, abridged:
(§3)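 Aldose reductase partially purified from bovine lens, with the final chromatographic step of the earlier preparation omitted. Assay run in duplicate with test compound at 1 × 10^-6 M or 1 × 10^-7 M. Reported as % inhibition of enzymatic activity.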

Test [5] has as its system Rattus norvegicus. The test can be described thus: In vivo inhibition of galactitol accumulation in the sciatic nerves of rat at a dose of 67 mg/kg/day; NS=not significant. The test is classed as functional, organism-based. The settings on record: Sciatic nerve.
Test [6] deals with Rattus norvegicus. The test can be described thus: […] inhibition of sorbitol accumulation in rat sciatic nerves at 10e-5 M concentration. Format: functional, Sciatic nerve. In outline:
as §2

Test [7] deals with Rattus norvegicus. In words: In vivo inhibition of sorbitol accumulation in rat sciatic nerves at 5*10e-5 M concentration. Format: functional, Sciatic nerve. The settings on record: in the assay text read “In vitro” for “In vivo”. The procedure, abridged:
as §2

Test [8] concerns Rattus norvegicus. The test can be described thus: In vivo inhibition of galactitol accumulation in the sciatic nerves of rat at a dose of 56 mg/kg/day; NS=not significant. The test is classed as functional, organism-based. The settings on record: Sciatic nerve.
Test [9] has as its system Rattus norvegicus. In words: […] inhibition of sorbitol accumulation in rat sciatic nerves at 5*10e-6 M concentration. The settings on record: in the assay text read “In vitro” for “In vivo”. Format: functional, Sciatic nerve. In outline:
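Sciatic nerves from male Sprague-Dawley rats (200–250 g), removed after CO2 euthanasia, incubated ex vivo for 3 h at 37 °C under 95% air/5% CO2 in Hank's salts buffer, pH 7.4, with 50 mM glucose and 5 × 10^-6 M test compound. Triplicate incubations; nerve sorbitol measured in duplicate by spectrofluorometric assay. Reported as % inhibition of sorbitol accumulation.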

Test [10] concerns the target Aldo-keto reductase family 1 member B1 (Bos taurus) (UniProt P16116). In words: […] inhibition of aldose reductase in partially purified bovine lens preparation at 10e-6 M concentration. In outline: as §1
Test [11] relates to Rattus norvegicus. The test can be described thus: In vivo inhibition of galactitol accumulation in the diaphragm of rat. at a dose of 56 mg/kg/day; NS=not significant. Format: functional, organism-based.
Test [12] concerns the target Aldo-keto reductase family 1 member B1 (Bos taurus) (UniProt P16116). In words: Inhibition of aldose reductase in partially purified bovine lens preparation at 10e-7 M concentration. In outline:
as §3

Test [13] has as its system Rattus norvegicus. In words: In vivo inhibition of galactitol accumulation in the sciatic nerves of ratat a dose of 106 mg/kg/day. The settings on record: Sciatic nerve. Format: functional.
Test [14] deals with Rattus norvegicus. The test can be described thus: In vivo inhibition of sorbitol accumulation in rat sciatic nerves at 10e-6 M concentration. Format: functional, Sciatic nerve. In outline: as §2
For test [15], the system named is Rattus norvegicus. In words: In vivo inhibition of galactitol accumulation in the diaphragm of rat at a dose of 106 mg/kg/day. Format: functional.
For test [16], the system named is Rattus norvegicus. In words: In vivo inhibition of galactitol accumulation in the sciatic nerves of rat at a dose of 105 mg/kg/day; NS=not significant. The test is classed as functional, organism-based. The settings on record: Sciatic nerve.
The test system of test [17] is Rattus norvegicus. In words: In vivo inhibition of galactitol accumulation in the diaphragm of rat at a dose of 105 mg/kg/day; NS=not significant. Format: functional, organism-based.
Test [18] has as its system Rattus norvegicus. In words: In vivo inhibition of galactitol accumulation in the diaphragm of rat. at a dose of 27 mg/kg/day. Format: functional.
In test [19] the test system is Rattus norvegicus. In words: In vivo inhibition of galactitol accumulation in the sciatic nerves of rat at a dose of 27 mg/kg/day. Format: functional. The settings on record: Sciatic nerve.
For test [20], the system named is Rattus norvegicus. The test can be described thus: In vivo inhibition of galactitol accumulation in the sciatic nerves of rat at a dose of 10 mg/kg/day. The settings on record: Sciatic nerve. The test is classed as functional.
The subject of test [21] is Rattus norvegicus. In words: In vivo inhibition of galactitol accumulation in the diaphragm of rat at a dose of 10 mg/kg/day. Format: functional.
The subject of test [22] is Rattus norvegicus. In words: In vivo inhibition of galactitol accumulation in the diaphragm of rat at a dose of 107 mg/kg/day. The test is classed as functional.
For test [23], the system named is Rattus norvegicus. In words: In vivo inhibition of galactitol accumulation in the sciatic nerves of rat at a dose of 107 mg/kg/day. The settings on record: Sciatic nerve. Format: functional.
In test [24] the test system is Rattus norvegicus. The test can be described thus: In vivo inhibition of galactitol accumulation in the diaphragm of rat at a dose of 4 mg/kg/day. Format: functional.
Test [25] has as its system Rattus norvegicus. The test can be described thus: In vivo inhibition of galactitol accumulation in the sciatic nerves of rat at a dose of 4 mg/kg/day. Format: functional. The settings on record: Sciatic nerve.
The subject of test [26] is Rattus norvegicus. The test can be described thus: In vivo inhibition of galactitol accumulation in the diaphragm of rat. at a dose of 50 mg/kg/day; NS=not significant. The test is classed as functional, organism-based.
Test [27] concerns Rattus norvegicus. The test can be described thus: In vivo inhibition of galactitol accumulation in the sciatic nerves of rat at a dose of 50 mg/kg/day; NS=not significant. Format: functional, organism-based. The settings on record: Sciatic nerve.

For `COc1ccc2c(C(=O)N(CC(=O)O)C(=O)OCc3ccccc3)cccc2c1C(F)(F)F`, the inhibition is 66% in test [1] and 89% in test [4]. Moreover, the inhibition result in the test on Rattus norvegicus [2], in the test on Rattus norvegicus [3] and in the test on Rattus norvegicus [5] was “inactive” each time. Besides, the Inhibition in the test on Rattus norvegicus [6] is given as 28%.

For `COc1ccc2c(/C(=N/S(=O)(=O)C(F)(F)F)N(C)CC(=O)O)cccc2c1C(F)(F)F`, the inhibition was found to be 69% in [1] and 94% in [10]. For the same molecule, the Inhibition with Rattus norvegicus [7] is given as 71%; in the test on Rattus norvegicus [9], 36%. Moreover, the inhibition entry with Rattus norvegicus [8] and in the test with Rattus norvegicus [11] was “inactive” in each case.

Take `CSc1ccc2c(C(=O)N(C)CC(=O)O)cccc2c1C(F)(F)F`: the inhibition in test [12] was 51%; in test [4], 85%. Further, the inhibition in vivo at 106 mg/kg/day with Rattus norvegicus [13] worked out at 36%; in the test on Rattus norvegicus [15], 73%. Moreover, the Inhibition is given as 73% in the test with Rattus norvegicus [6] and 34% in the test with Rattus norvegicus [14].

As to `COc1ccc2c(C(=O)N(CC(=O)O)C(=O)OCC(C)(C)C)cccc2c1C(F)(F)F`, the inhibition in test [12] was 18%; in [4] it was 64%. Further, the inhibition entry in the test on Rattus norvegicus [16] and with Rattus norvegicus [17] was “inactive” in each case. Besides, the Inhibition was found to be 37% in the test on Rattus norvegicus [6] and 28% in the test on Rattus norvegicus [14].

As for `CSc1ccc2c(C(=S)N(C)CC(=O)O)cccc2c1C(F)(F)F`, the inhibition in [12] worked out at 71%; in test [4], 95%. In addition, the inhibition in vivo at 27 mg/kg/day came out at 90% in the test on Rattus norvegicus [18] and 64% in the test with Rattus norvegicus [19]. The inhibition in vivo at 10 mg/kg/day with Rattus norvegicus [20] was 26%; in the test with Rattus norvegicus [21] it was 86%. Besides, the Inhibition is 93% with Rattus norvegicus [6] and 72% in the test on Rattus norvegicus [14].

Turning to `COc1ccc2c(C(=O)N(C=O)CC(=O)O)cccc2c1C(F)(F)F`, the inhibition in test [12] came to 89%; in test [4] it was 96%. The inhibition in vivo at 107 mg/kg/day stood at 82% in the test on Rattus norvegicus [22] and 51% with Rattus norvegicus [23]. Further, the values for the Inhibition in the test on Rattus norvegicus [6] and with Rattus norvegicus [14] were 65% and 42%, respectively.

Consider `O=C1NC(=O)[C@@]2(CCOc3ccc(F)cc32)N1` [SORBINIL], for which the inhibition in vivo at 4 mg/kg/day stood at 69% with Rattus norvegicus [24] and 55% with Rattus norvegicus [25]. In addition, the inhibition in test [12] came out at 10%; in [4], 45%. Besides, the Inhibition is reported as 74% in the test with Rattus norvegicus [9], 96% in the test with Rattus norvegicus [6] and 27% in the test with Rattus norvegicus [14].

In the case of `COc1ccc2c(C(=O)N(CC(=O)O)C(=O)c3ccccc3)cccc2c1C(F)(F)F`, the inhibition result in the test on Rattus norvegicus [26] and in the test on Rattus norvegicus [27] was “inactive” each time. Besides, the inhibition is 15% in [12] and 62% in test [4]. Further, the Inhibition turned out to be 31% in the test with Rattus norvegicus [6] and 40% with Rattus norvegicus [14].

Usually inhibition stands for the share of the control response that was lost under treatment. The Inhibition is the drop in the measured response relative to a control, in per cent. A word on the inhibition in vivo: it is the share of the control response that was lost under treatment.
